Measured values taken from ChEMBL document CHEMBL2375257, “Synthesis of C- and O-prenylated tetrahydroxystilbenes and O-prenylated cinnamates and their action towards cancer cells” (Eur J Med Chem, 2013).

System: K562
Assay: Cytotoxicity against human K562 cells assessed as growth inhibition after 72 hrs by MTT assay
Type: functional, cell-based
Conditions: for IC50: K562, 72 h
Outline: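 K562 leukaemia cells exposed to compounds for 72 h at 37 °C in a humidified 5% CO2 incubator, with MTT read-out. IC50 is the concentration inhibiting cell growth by 50%, estimated from two concentrations per compound. Values are the mean of two independent assays, each run in duplicate; coefficients of variation <10%.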

SMILES | growth inhibition (GI) | IC50 [µM]
COc1cc(CCc2cc(O)cc(OCC=C(C)C)c2)ccc1O | Dose-dependent effect | 63
COc1ccc(CCc2cc(O)cc(OCC=C(C)C)c2)cc1O | Dose-dependent effect | 31.6
COc1cc(/C=C/c2cc(O)cc(OC)c2CC=C(C)C)ccc1O | Dose-dependent effect | 0.1
COC(=O)/C=C/c1ccc(OC/C=C(\C)C=O)cc1 | Dose-dependent effect | 57.5
COC(=O)/C=C/c1ccc(OC/C=C(\C)CO)cc1 | Dose-dependent effect | 70.8
COC(=O)/C=C/c1ccc(OCC=C(C)C)cc1 | Dose-dependent effect | 97.7
COc1cc(CCc2cc(O)cc(OC)c2CC=C(C)C)ccc1O | Dose-dependent effect | 10
COc1cc(/C=C/c2cc(O)cc(OCC=C(C)C)c2)ccc1O | Dose-dependent effect | 21
COc1ccc(/C=C/c2cc(O)cc(OCC=C(C)C)c2)cc1O | Dose-dependent effect | 46.8
